Converted amounts (≈) assume the structure as drawn. The source made the active and inactive calls. No cut-off for these calls is given here.
Tests used:
Escherichia coli [1] = test: Antimicrobial activity against Escherichia coli ATCC 35218 assessed as diameter of inhibition zone at 20 uM after 24 hrs by Kirby -Baur disc diffusion method; format: functional
Summary of the method: (§1)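 Kirby-Bauer disc diffusion was used. Acetone stocks (160 µM) were serially doubled down to 80, 40 and 20 µM. 4 µL of each went onto 5 mm sterile paper discs, which were dried 30 min at 50 °C. Inoculum was 1.5 × 10⁸ CFU/mL diluted to 3 × 10² CFU/mL, and 50 µL was spread on Mueller-Hinton agar. After 24 h at 37 °C the inhibition-zone diameter was measured. Ciprofloxacin served as positive control.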

Aspergillus niger [2] = test: Antifungal activity against Aspergillus niger MTCC 1108 after 48 hrs; format: functional
Aspergillus flavus [3] = test: Antifungal activity against Aspergillus flavus MTCC 1021 assessed as zone of inhibition at 80 uM after 48 hrs by disc diffusion method; format: functional
Summary of the method: (§2)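 Spores from 4-day potato dextrose agar cultures, suspended in sterile water at 1.5 × 10⁵ CFU/mL. 0.2 mL was spread on potato dextrose agar. 5 mm filter-paper discs soaked with test compound were laid on the lawn. Incubation was 48 h at 28 °C, then the inhibition zone was measured in mm. Fluconazole was the positive control and acetone the negative control.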

Salmonella typhi [4] = test: Antimicrobial activity against Salmonella typhi ATCC 23564 assessed as diameter of inhibition zone at 80 uM after 24 hrs by Kirby -Baur disc diffusion method; format: functional, Salmonella enterica subsp. enterica serovar Typhi; conditions: Salmonella enterica, ATCC 23564, 24 h; read-out: DIZ
Pseudomonas aeruginosa [5] = test: Antimicrobial activity against Pseudomonas aeruginosa ATCC 15499 assessed as diameter of inhibition zone at 40 uM after 24 hrs by Kirby -Baur disc diffusion method; format: functional; conditions: ATCC 15499, 24 h, read-out: DIZ; summary of the method: as §1
QG-56 = test: Cytotoxicity against human QG56 cells after 24 hrs by MTT assay; format: functional, cell-based
Summary of the method: (§3)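 The MTT assay seeded 5 × 10⁴ cells per well and grew them 24 h in RPMI 1640 with compound at 2.5–200 µM. Medium without cells was the blank and adriamycin the positive control. MTT was added for 4 h at 37 °C, formazan was solubilised, and absorbance was read at 570 nm. IC50 is the concentration that cuts viability 50% against untreated cells.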

Staphylococcus aureus [6] = test: Antimicrobial activity against Staphylococcus aureus ATCC 11632 after 24 hrs by broth micro serial dilution method; format: functional
Summary of the method: (§4)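 This was broth microdilution in autoclaved Mueller-Hinton broth. 150 µL of compound per well was serially diluted […], and 50 µL of test organism was added. Plates were incubated 24 h at 37 °C and optical density was read.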

Trichoderma viride [7] = test: Antifungal activity against Trichoderma viride MTCC 1107 assessed as zone of inhibition at 80 uM after 48 hrs by disc diffusion method; format: functional; conditions: MTCC 1107, 48 h, read-out: IZ; summary of the method: as §2
Escherichia coli [8] = test: Antimicrobial activity against Escherichia coli ATCC 35218 after 24 hrs by broth micro serial dilution method; format: functional; conditions: ATCC 35218, 24 h; summary of the method: as §4
Curvularia lunata [9] = test: Antifungal activity against Curvularia lunata MTCC 581 assessed as zone of inhibition at 20 uM after 48 hrs by disc diffusion method; format: functional; summary of the method: as §2
Escherichia coli [10] = test: Antimicrobial activity against Escherichia coli ATCC 35218 assessed as diameter of inhibition zone at 40 uM after 24 hrs by Kirby -Baur disc diffusion method; format: functional; summary of the method: as §1
Bacillus cereus [11] = test: Antimicrobial activity against Bacillus cereus MTCC 7350 after 24 hrs by broth micro serial dilution method; format: functional; summary of the method: as §4
Trichoderma viride [12] = test: Antifungal activity against Trichoderma viride MTCC 1107 assessed as zone of inhibition at 20 uM after 48 hrs by disc diffusion method; format: functional; summary of the method: as §2
Curvularia lunata [13] = test: Antifungal activity against Curvularia lunata MTCC 581 after 48 hrs; format: functional; conditions: MTCC 581, 48 h
HeLa = test: Cytotoxicity against human HeLa cells after 24 hrs by MTT assay; format: functional, cell-based; summary of the method: as §3
Aspergillus flavus [14] = test: Antifungal activity against Aspergillus flavus MTCC 1021 after 48 hrs; format: functional; conditions: MTCC 1021, 48 h
Staphylococcus aureus [15] = test: Antimicrobial activity against Staphylococcus aureus ATCC 11632 assessed as diameter of inhibition zone at 20 uM after 24 hrs by Kirby -Baur disc diffusion method; format: functional; summary of the method: as §1
Trichoderma viride [16] = test: Antifungal activity against Trichoderma viride MTCC 1107 after 48 hrs; format: functional; conditions: MTCC 1107, 48 h
HCT-116 = test: Cytotoxicity against human HCT116 cells after 24 hrs by MTT assay; format: functional, cell-based; summary of the method: as §3
Staphylococcus aureus [17] = test: Antimicrobial activity against Staphylococcus aureus ATCC 11632 assessed as diameter of inhibition zone at 40 uM after 24 hrs by Kirby -Baur disc diffusion method; format: functional; summary of the method: as §1
Salmonella typhi [18] = test: Antimicrobial activity against Salmonella typhi ATCC 23564 assessed as diameter of inhibition zone at 20 uM after 24 hrs by Kirby -Baur disc diffusion method; format: functional; conditions: Salmonella enterica subsp. enterica serovar Typhi
Bacillus cereus [19] = test: Antimicrobial activity against Bacillus cereus MTCC 7350 assessed as diameter of inhibition zone at 80 uM after 24 hrs by Kirby -Baur disc diffusion method; format: functional; summary of the method: as §1
Escherichia coli [20] = test: Antimicrobial activity against Escherichia coli ATCC 35218 assessed as diameter of inhibition zone at 80 uM after 24 hrs by Kirby -Baur disc diffusion method; format: functional; conditions: ATCC 35218, 24 h, read-out: DIZ; summary of the method: as §1
Mus musculus = test: Antiinflammatory activity in mouse assessed as inhibition of carrageenan-induced increase in paw volume at 200 mg/kg administered 1 hr prior to carrageenan challenge measured after 3 hrs relative to control; format: functional
Summary of the method: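 Mice were fasted 2 h and placed in groups of five. Controls received saline i.p. Phenylbutazone was given at 100 mg/kg i.p., curcumin at 200 mg/kg i.p., and derivatives at 200 mg/kg. After 1 h, 0.1 mL of 1% carrageenan in saline was injected subplantar into the right hind paw. Paw volume was followed by plethysmometer for 3 h, and % inhibition was calculated as (Vc − Vt)/Vc × 100.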

Staphylococcus aureus [21] = test: Antimicrobial activity against Staphylococcus aureus ATCC 11632 assessed as diameter of inhibition zone at 80 uM after 24 hrs by Kirby -Baur disc diffusion method; format: functional; summary of the method: as §1
Salmonella typhi [22] = test: Antimicrobial activity against Salmonella typhi ATCC 23564 after 24 hrs by broth micro serial dilution method; format: functional, Salmonella enterica subsp. enterica serovar Typhi; conditions: Salmonella enterica, ATCC 23564, 24 h
Trichoderma viride [23] = test: Antifungal activity against Trichoderma viride MTCC 1107 assessed as zone of inhibition at 40 uM after 48 hrs by disc diffusion method; format: functional; conditions: MTCC 1107, 48 h, read-out: IZ; summary of the method: as §2
Pseudomonas aeruginosa [24] = test: Antimicrobial activity against Pseudomonas aeruginosa ATCC 15499 assessed as diameter of inhibition zone at 80 uM after 24 hrs by Kirby -Baur disc diffusion method; format: functional; summary of the method: as §1
Pseudomonas aeruginosa [25] = test: Antimicrobial activity against Pseudomonas aeruginosa ATCC 15499 after 24 hrs by broth micro serial dilution method; format: functional; conditions: ATCC 15499, 24 h; summary of the method: as §4
HepG2 = test: Cytotoxicity against human HepG2 cells after 24 hrs by MTT assay; format: functional, cell-based; summary of the method: as §3
Pseudomonas aeruginosa [26] = test: Antimicrobial activity against Pseudomonas aeruginosa ATCC 15499 assessed as diameter of inhibition zone at 20 uM after 24 hrs by Kirby -Baur disc diffusion method; format: functional; summary of the method: as §1
Aspergillus niger [27] = test: Antifungal activity against Aspergillus niger MTCC 1108 assessed as zone of inhibition at 80 uM after 48 hrs by disc diffusion method; format: functional; summary of the method: as §2
Curvularia lunata [28] = test: Antifungal activity against Curvularia lunata MTCC 581 assessed as zone of inhibition at 40 uM after 48 hrs by disc diffusion method; format: functional; conditions: MTCC 581, 48 h, read-out: IZ; summary of the method: as §2
Salmonella typhi [29] = test: Antimicrobial activity against Salmonella typhi ATCC 23564 assessed as diameter of inhibition zone at 40 uM after 24 hrs by Kirby -Baur disc diffusion method; format: functional, Salmonella enterica subsp. enterica serovar Typhi; conditions: Salmonella enterica, ATCC 23564, 24 h; read-out: DIZ
Curvularia lunata [30] = test: Antifungal activity against Curvularia lunata MTCC 581 assessed as zone of inhibition at 80 uM after 48 hrs by disc diffusion method; format: functional; conditions: MTCC 581, 48 h, read-out: IZ; summary of the method: as §2

COc1ccc(NS(=O)(=O)c2ccc(/N=N/c3c(/C=C/c4ccc(O)c(OC)c4)noc3/C=C/c3ccc(O)c(OC)c3)cc2)nn1
diameter of the inhibition zone (DIZ) (Escherichia coli [1]): inactive
MIC (Aspergillus niger [2]; MTCC 1108, 48 h): > 80 µM
inhibition zone (IZ) (Aspergillus flavus [3]): inactive
zone of inhibition at 80 µM (Salmonella typhi [4]): 14 mm
zone of inhibition at 40 µM (Pseudomonas aeruginosa [5]): 9 mm
IC50 (QG-56): Not Active
MIC (Staphylococcus aureus [6]; ATCC 11632, 24 h): > 80 µM
zone of inhibition at 80 µM (Trichoderma viride [7]): 11 mm
MIC (Escherichia coli [8]): > 80 µM
inhibition zone (IZ) (Curvularia lunata [9]): inactive
diameter of the inhibition zone (DIZ) (Escherichia coli [10]): inactive
MIC (Bacillus cereus [11]): inactive
inhibition zone (IZ) (Trichoderma viride [12]): inactive
MIC (Curvularia lunata [13]): > 80 µM
IC50 (HeLa): Not Active
MIC (Aspergillus flavus [14]): > 80 µM
diameter of the inhibition zone (DIZ) (Staphylococcus aureus [15]): inactive
MIC (Trichoderma viride [16]): > 80 µM
IC50 (HCT-116): Not Active
diameter of the inhibition zone (DIZ) (Staphylococcus aureus [17]): inactive
diameter of the inhibition zone (DIZ) (Salmonella typhi [18]): inactive
diameter of the inhibition zone (DIZ) (Bacillus cereus [19]): inactive
zone of inhibition at 80 µM (Escherichia coli [20]): 11 mm
inhibition in vivo at 200 mg/kg (Mus musculus): 48.3%
zone of inhibition at 80 µM (Staphylococcus aureus [21]; ATCC 11632, 24 h, read-out: DIZ): 10 mm
MIC (Salmonella typhi [22]): 80 µM (≈ 52.5 µg/mL)
zone of inhibition at 40 µM (Trichoderma viride [23]): 9 mm
zone of inhibition at 80 µM (Pseudomonas aeruginosa [24]; ATCC 15499, 24 h, read-out: DIZ): 13 mm
MIC (Pseudomonas aeruginosa [25]): 80 µM (≈ 52.5 µg/mL)
IC50 (HepG2): Not Active
diameter of the inhibition zone (DIZ) (Pseudomonas aeruginosa [26]): inactive
inhibition zone (IZ) (Aspergillus niger [27]): inactive
zone of inhibition at 40 µM (Curvularia lunata [28]): 9 mm
zone of inhibition at 40 µM (Salmonella typhi [29]): 9 mm
zone of inhibition at 80 µM (Curvularia lunata [30]): 11 mm

COc1cc(/C=C/c2noc(/C=C/c3ccc(O)c(OC)c3)c2/N=N/c2ccc(S(=O)(=O)Nc3ccccn3)cc2)ccc1O
diameter of the inhibition zone (DIZ) (Escherichia coli [1]): inactive
MIC (Aspergillus niger [2]): inactive
inhibition zone (IZ) (Aspergillus flavus [3]): inactive
zone of inhibition at 80 µM (Salmonella typhi [4]): 15 mm
IC50 (QG-56): Not Active
MIC (Staphylococcus aureus [6]): inactive
zone of inhibition at 80 µM (Trichoderma viride [7]): 12 mm
MIC (Escherichia coli [8]): > 80 µM
inhibition zone (IZ) (Curvularia lunata [9]): inactive
diameter of the inhibition zone (DIZ) (Escherichia coli [10]): inactive
MIC (Bacillus cereus [11]): inactive
inhibition zone (IZ) (Trichoderma viride [12]): inactive
MIC (Curvularia lunata [13]): > 80 µM
IC50 (HeLa): Not Active
MIC (Aspergillus flavus [14]): > 80 µM
MIC (Trichoderma viride [16]): 80 µM (≈ 50.1 µg/mL)
IC50 (HCT-116): Not Active
diameter of the inhibition zone (DIZ) (Salmonella typhi [18]): inactive
diameter of the inhibition zone (DIZ) (Bacillus cereus [19]): inactive
zone of inhibition at 80 µM (Escherichia coli [20]): 10 mm
inhibition in vivo at 200 mg/kg (Mus musculus): 27.4%
diameter of the inhibition zone (DIZ) (Staphylococcus aureus [21]): inactive
MIC (Salmonella typhi [22]): 80 µM (≈ 50.1 µg/mL)
zone of inhibition at 40 µM (Trichoderma viride [23]): 10 mm
diameter of the inhibition zone (DIZ) (Pseudomonas aeruginosa [24]): inactive
MIC (Pseudomonas aeruginosa [25]): > 80 µM
IC50 (HepG2): Not Active
inhibition zone (IZ) (Aspergillus niger [27]): inactive
zone of inhibition at 40 µM (Curvularia lunata [28]): 10 mm
zone of inhibition at 40 µM (Salmonella typhi [29]): 9 mm
zone of inhibition at 80 µM (Curvularia lunata [30]): 12 mm
